Screens: PubChem, several laboratories
APJ agonist = activates the human apelin receptor APJ. activation, % at 20 µM. AID 2520. CHO-K1 APJ PathHunter beta-arrestin, luminescence; 0% DMSO wells, 100% apelin. 0.11% of 330,000 active;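 active means activation more than six SD over the plate average, tested at 20 µM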
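Material: engineered CHO-K1 APJ arrestin reporter cells; amount: 1000 CHO-K1 reporter cells seeded per well; incubation: compound stimulation 90 min at 25 °C, detection 60 min; signal: luminescent beta-gal fragment complementation, chemiluminescent substrate; read-out basis: APJ agonist activity; controls: DMSO-only wells as negative, 10 nM Apelin-13 as positive control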
EBI2 block = blocks human EBI2 receptor beta-arrestin signaling | 0.81% of 360,000 active | EBI2 beta-arrestin recruitment, luminescence, 7a,25-OHC stimulated | P32249 | inhibition, % at 5 µM; in the data active means inhibition above about 38%;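 further: enzyme fragment complementation signal reports receptor beta-arrestin coupling in cells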
APJ antagonist = antagonists of human APJ apelin receptor; P35414; CHO-K1 APJ beta-arrestin complementation, luminescence; inhibition, % at 20 µM; 0.32% of 330,000 active;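 active means inhibition above about 40% at 20 µM, limit read from the data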;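 further: cells challenged with 10 nM apelin-13 agonist together with compound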
m5-HT2A agonist = agonists of mouse serotonin 5-HT2A receptor (HTR2A). 0.66% of 360,000 active. CHO-K1 mHTR2A beta-arrestin complementation, luminescence; percent of 30 µM serotonin response. activation, % at 7.6 µM;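 active means activation above a run cutoff, the mean activation of all tested compounds plus 3 SD, cut at about 14% in these data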
Target sequence (P35363 whole entry, looked up): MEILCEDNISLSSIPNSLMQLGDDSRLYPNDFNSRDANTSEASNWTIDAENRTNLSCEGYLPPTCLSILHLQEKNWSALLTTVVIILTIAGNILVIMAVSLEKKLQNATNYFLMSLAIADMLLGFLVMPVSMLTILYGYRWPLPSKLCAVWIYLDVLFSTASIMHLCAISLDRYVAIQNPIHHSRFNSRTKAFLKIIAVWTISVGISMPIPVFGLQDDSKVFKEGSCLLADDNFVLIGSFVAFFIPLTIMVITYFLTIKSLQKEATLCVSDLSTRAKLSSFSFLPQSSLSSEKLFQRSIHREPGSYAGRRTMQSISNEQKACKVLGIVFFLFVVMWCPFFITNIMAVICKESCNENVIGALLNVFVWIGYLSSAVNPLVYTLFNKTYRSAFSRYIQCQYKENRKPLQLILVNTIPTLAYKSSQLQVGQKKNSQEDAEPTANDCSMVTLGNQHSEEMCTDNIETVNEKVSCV
CXCR6 inh = CXCR6 (human) receptor inhibition; CHO-K1 PathHunter CXCR6 beta-arrestin, luminescence; inhibition, % at 20 µM; AID 602244; 0.36% of 360,000 active; in the data active means inhibition above about 34%, passing the limit was not always enough;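 further: antagonist mode with CXCL16 agonist at 10 nM final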
CCR6 antag = blocks CCL20-driven beta-arrestin recruitment at human CCR6; P51684; CHO-K1 CCR6 PathHunter beta-arrestin, luminescence, CCL20-stimulated; inhibition, % at 20 µM; 0.49% of 340,000 active; AID 493098;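 active means compounds whose inhibition of the agonist-driven luminescence signal at 20 µM reaches about 50%, limit read from the data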;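 further: cells stimulated with CCL20 at 14 nM final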
Each line names hits and unclear results; the compound was inactive in the other large screens. This is a sample that favours compounds with a hit; in the whole collection about 2.1% have one here.

COCCN(CC(=O)Nc1ccccc1C(F)(F)F)C(=O)/C=C/c1ccc2ccccc2n1	none
COC(=O)c1cc(C(=O)Nc2cc(C)ccn2)cc([N+](=O)[O-])c1	m5-HT2A agonist 15
FC(F)(F)c1nnc(-c2ccccc2)nc1Oc1ccc(Cl)cc1Cl	CCR6 antag 56
O=C1/C(=C\c2ccc(O)cc2)SC(=S)N1Cc1ccccc1	CCR6 antag 51
COc1ccc(CNC(=O)C2Cc3c(-c4cccc(F)c4)ccnc3O2)cc1OC (centres undefined)	none (no result: APJ agonist, APJ antagonist, CCR6 antag)
Cc1cccc(Nc2nc(-c3sc(C)nc3C)cs2)c1	EBI2 block 57
O=C(C=Cc1ccccc1)CC(c1ccccc1)N1CCOCC1 (centres undefined)	EBI2 block 48 (no result: APJ agonist, APJ antagonist)
Cc1cc(N/N=C/c2ccc(O)cc2O)nc(-n2nc(C)cc2C)n1	EBI2 block 84, CXCR6 inh 92, CCR6 antag 93 (no result: APJ agonist, APJ antagonist)
CC(C)(C)C1CC=C2C(C#N)=C(N)C(C#N)(C#N)C(c3cccs3)C2C1 (centres undefined)	none (no result: EBI2 block, m5-HT2A agonist, CXCR6 inh, CCR6 antag)
Cc1ccc(S(=O)(=O)Nc2cccc3ncccc23)s1	EBI2 block 73, APJ antagonist 91, CXCR6 inh 63, CCR6 antag 96
CCCN(CC(=O)Nc1ccccc1OC)C(=O)CN1C(=O)NC(C)(C)C1=O	none (no result: APJ agonist, APJ antagonist, CCR6 antag)
COC(=O)C[C@H]1CC[C@H](NC(=O)Nc2ccccc2F)[C@@H](CO)O1	none (no result: APJ agonist, APJ antagonist, CXCR6 inh, CCR6 antag)
COc1ccc2cc3cc(C(=O)Nc4ccccc4N4CCN(C)CC4)oc3nc2c1	m5-HT2A agonist 16
COc1ccc(C(=O)/C(C#N)=N/Nc2ccc([N+](=O)[O-])cc2)cc1	APJ antagonist 72.6, CXCR6 inh 66.7, CCR6 antag 76.3
CN=C(c1ccc([N+](=O)[O-])cc1)N1CCCCC1	none
O=C(NCC(F)(F)F)c1ccc2sc([C@H]3C[C@H](O)[C@@H](CO)O3)nc2c1	none (no result: APJ agonist, APJ antagonist, CCR6 antag)
Cc1cc(NCc2ccccn2)n2nc(C)c(-c3ccc(Cl)cc3)c2n1	CCR6 antag 50.5
CCOc1cc(CNCc2ccncc2)cc(Br)c1OCc1ccc(F)cc1	EBI2 block 58.5
COc1ccccc1N1CCN(C(=O)CCC(=O)Nc2nnc(C(C)C)s2)CC1	none
COc1ccc(CNC(=O)/C=C/c2ccc(OCCCF)cc2)cc1OC	none
O=c1c2ccccc2n2c(-c3ccc(F)cc3)nnc2n1Cc1ccccc1	none
O=C(CCn1nnnc1CN1CCOCC1)N1CCC(c2ccccc2F)C1 (centres undefined)	none
C=CCOc1cccn2c(N(C=O)Cc3ccccc3)c(CC)nc12	none (no result: APJ agonist, APJ antagonist, CCR6 antag)
Nc1cc(=O)[nH]c(SCc2cccc3ccccc23)n1	none
Cc1cc(OCC(=O)N2CCCC2)ccc1Cl	none
Cc1cc(C)c2c(=N)c3ccccc3n(CCCCCCCCn3c4ccccc4c(=N)c4c(C)cc(C)nc43)c2n1	CXCR6 inh 40, CCR6 antag 107 (no result: APJ agonist, APJ antagonist)
CC(=NNc1nc2ccccc2s1)c1ncccn1	EBI2 block 57, CXCR6 inh 54 (no result: APJ agonist, APJ antagonist)
Cc1cccc(OCC(=O)NCC(=O)N/N=C/c2cc(Br)cc(Br)c2O)c1	CXCR6 inh 45.4
COC1=C(c2ccccc2)C(=O)c2ccccc2C1=O	APJ agonist 12.0
COc1ccc2c(c1)sc1nc(-c3ccccc3)cn12	EBI2 block 40.0
O=C1NC(=O)C(c2ccccc2)(c2ccccc2)N1S(=O)(=O)c1ccccc1	none (no result: APJ agonist, APJ antagonist, CCR6 antag)
COc1ccc(/C=N/NC(=O)NC23CC4CC(CC(C4)C2)C3)c(OC)c1	none
ON1C2CCCCC2N(O)C1c1c(F)c(F)c(F)c(F)c1F (centres undefined)	CCR6 antag 53
N=C1/C(=C\c2ccc(-c3ccc(C(=O)O)cc3)o2)C(=O)N=C2SC=C(c3ccccc3)N12	CCR6 antag 52.5 (no result: APJ agonist, APJ antagonist)
CCCCCCCCN1C(=O)[C@H](CC(=O)NCCCOC)C[C@@]2(C(=O)OCC)CCCC=C12	none (no result: APJ agonist, APJ antagonist, CCR6 antag)
CCN(CC)c1ccc(NC2=C(Cl)C(=O)c3ccccc3C2=O)cc1	CCR6 antag 57 (no result: APJ agonist, APJ antagonist)
COc1cc(/C=C2\SC(=O)N(Cc3ccc(Cl)cc3)C2=O)cc([N+](=O)[O-])c1O	CCR6 antag 56 (no result: APJ agonist, APJ antagonist)
Cc1cc(C)cc(N2C(=O)C=CC2=O)c1	CXCR6 inh 95 (no result: APJ agonist, APJ antagonist, CCR6 antag)
CCCOc1ccc(/C=C2\SC(=S)N(CC3CCCO3)C2=O)cc1 (centres undefined)	none
Cc1c([N+](=O)[O-])cc(N2C(=O)C=CC2=O)cc1[N+](=O)[O-]	CXCR6 inh 52 (no result: APJ agonist, APJ antagonist, CCR6 antag)
CC(=O)c1ccccc1NC(=O)COC(=O)CCC1CCCC1	none
